Legend:
MKN-45 = assay: Cytotoxicity of compound against human gastric adenocarcinoma cell line (MKN 45); assay type: functional, cell-based
In short: (§1)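 MTT assay: compounds dissolved in DMSO at 1 mM (stock), diluted in RPMI-FCS to various concentrations; single-cell suspensions treated at 37 °C, 5% CO2 for 4 days; MTT added for further 4 h, acid–isopropanol added, OD read at 540 nm. Fractional inhibition = 1 − OD sample/control; IC50 from Chou median-effect analysis; mean of triplicate experiments.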

PC-14 = assay: Cytotoxicity of compound against human lung adenocarcinoma cell line (PC14); assay type: functional, cell-based; in short: as §1

Row | Molecule | IC50 (MKN-45; Homo sapiens, MKN-45) [µM] | IC50 (PC-14; Homo sapiens, PC-14) [µM] | IC50 (MKN-45; mkn-45) [µM] | IC50 (PC-14; pc-14) [µM]
1 | Cc1nc2c(n1-c1ccc(Br)cc1)C(=O)c1nccnc1C2=O | 1.3 | 45.5 | – | –
2 | CCc1nc2c(nc1CC)C(=O)c1nccnc1C2=O | 7.61 | 20.5 | – | –
3 | COc1cccc2c1C(=O)c1c(O)c3c(c(O)c1C2=O)C[C@@](O)(C(=O)CO)C[C@@H]3O[C@H]1C[C@H](N)[C@H](O)[C@H](C)O1 [DOXORUBICIN] | 3.13 | 0.29 | – | –
4 | Cc1nc2c([nH]1)C(=O)c1nccnc1C2=O | 19.8 | 82.5 | – | –
5 | CCc1nc2c(nc1C)C(=O)c1nccnc1C2=O | 13 | 67.5 | – | –
6 | O=C1c2nccnc2C(=O)c2nccnc21 | 20.1 | 76.2 | – | –
7 | O=C1c2nccnc2C(=O)c2nc(-c3ccccc3)c(-c3ccccc3)nc21 | 82.5 | 120 | – | –
8 | CCn1c(C)nc2c1C(=O)c1nccnc1C2=O | 93.1 | 130 | – | –
9 | Cc1nc2c(n1-c1ccccc1)C(=O)c1nccnc1C2=O | 22.8 | 125 | – | –
10 | CISPLATIN | – | – | 86.5 | 3.87
11 | Cc1nc2c(n1C)C(=O)c1nccnc1C2=O | 34.1 | 38.7 | – | –
12 | Cc1nc2c(n1C(C)C)C(=O)c1nccnc1C2=O | 61.1 | 78.3 | – | –
13 | Cc1nc2c(nc1C)C(=O)c1nccnc1C2=O | 16.7 | 74 | – | –

From ChEMBL document CHEMBL1131188, “Synthesis and cytotoxicity of 2-methyl-4, 9-dihydro-1-substituted-1H-imidazo[4,5-g]quinoxaline-4,9-diones and 2,3-disubstituted-5,10-pyrazino[2,3-g]quinoxalinediones” (J Med Chem, 1998)
